Assay results as given in article PMC8177775 (Cancer Science, 2021).
Several values for one entry are separate records, joined by “and”; a condition that tells them apart may be missing. Equal entries are not always repeated. Entries after “also recorded” stand apart in the source; their conditions may differ. Where two headings read alike, the source gives them in different places.

Columns and labels:
solid tumors = experiment: Efficacy assessment by RECIST version 1.1; type: in vivo, human
How it was run: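 Adults with relapsed or refractory solid tumors took oral test compound (tosylate salt) QD on days 1–21 of 28-day cycles at 60, 90 or 120 mg. Response was assessed by RECIST 1.1 using CT and MRI every 8 weeks through cycle 8, then every 12 weeks. Minimum SD duration was 8 weeks after first dose. Summaries were descriptive over patients with efficacy data.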

[1] = system: macrophage inhibitory cytokine‐1 (MIC‐1) levels in serum; experiment: Serum MIC-1; type: in vivo, human
How it was run: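 Serum was drawn on cycle 1 day 1 before dosing and 6 h post dose, and on days 2, 8, 15 and 21, during oral QD dosing on days 1–21 at 60, 90 or 120 mg. MIC-1 (GDF-15) was quantified by quantitative sandwich ELISA for human GDF-15. Change from baseline was summarized by cohort using descriptive statistics.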

[2] = system: advanced solid tumors or lymphomas; details: cited from earlier work
[3] = system: human osteosarcoma xenografts; details: human osteosarcoma xenografts in nude mice; cited from earlier work
[4] = system: six human cancer cell lines; details: cited from earlier work
[5] = Plasma pharmacokinetics of milademetan; type: in vivo, human; details: for AUC: AUCtau
[6] = Day 21 of cycle 1, Cohort 2 (90 mg/d) (n = 9), oral QD, mean (SD)
[7] = human, plasma, po, 60 mg/d, Day 1 of cycle 1, Cohort 1 (60 mg/d) (n = 3), oral QD, mean (SD)
[8] = human, plasma, po, 60 mg/d, Day 21 of cycle 1, Cohort 1 (60 mg/d) (n = 2), oral QD, mean (SD)
[9] = human, plasma, po, 90 mg/d, Day 1 of cycle 1, Cohort 2 (90 mg/d) (n = 11), oral QD, mean (SD)

In the case of CC1(C)CCC2(CC1)N[C@@H](C(=O)N[C@@H]1CC[C@@H](C(N)=O)OC1)[C@H](c1ccnc(Cl)c1F)[C@]21C(=O)Nc2cc(Cl)ccc21 [milademetan, Milademetan], the “Complete or partial response” value (solid tumors; 16 patients) is reported as “No patients achieved complete or partial response”, the Antitumor activity (solid tumors; Japanese patients with solid tumors) is reported as “modest antitumor activity” and the “Disease control rate, percentage of patients (95% CI)” value (solid tumors; Total (n = 16)) is reported as 43.8%. The “Progressive disease, percentage of patients (95% CI)” value (solid tumors; Total (n = 16)) was 31.3%, the “Stable disease, percentage of patients (95% CI)” value (solid tumors; Total (n = 16)) was 43.8% and the “PFS rate (95% CI)” value (solid tumors; at 3 months) was 56.8%. For the same compound, the “PFS rate (95% CI)” value (solid tumors; at 6, 9, and 12 months) was 35.5%, the “Patients with a PFS event” value (solid tumors; efficacy analysis set, 17 patients) was “Eight of the 17 patients” and the “Median (minimum, maximum) PFS” value (solid tumors; including censored patients) was 15.29 (0.1, 202.1) weeks and 15.3 (0.1+, 202.1+) weeks. For the same compound, the “Median (range) duration of stable disease” value (solid tumors; including censored patients) was 55.4 (7.3‐202.1) weeks and 55.4 (7.3+, 202.1+) weeks, the “PFS of one patient” value (solid tumors; one patient in the 60-mg cohort with SD as best response) was 202.1 weeks and the “Increase of MIC-1 levels from baseline to day 21, mean (SD)” value (“Increase of MIC-1 levels … (SD)” for short) ([1]; 60-mg cohort) was 2175.7 (1677.40) pg/mL. The “Increase of MIC-1 levels … (SD)” value ([1]; 90-mg cohort) was 9514.5 (6812.78) pg/mL, the “Increase of MIC-1 levels … (SD)” value ([1]; 120-mg cohort) was 7930.5 (7636.72) pg/mL and the “Mean MIC-1 levels after administration” value ([1]; all cohorts) was “increased from baseline in all cohorts”. The “MTD in US phase I study” value ([2]; once-daily 21/28-day schedule) was 120 mg, the “MTD in US phase I study” value ([2]; once-daily 28/28-day schedule) was 90 mg and the “Tumor growth of xenografts” value [3] was “suppresses tumor growth”. The “Growth of cancer cells harboring wild-type p53” value [4] was “inhibits the growth”, the “Plasma concentration versus dose” value ([5]; 60 to 120 mg QD) was “increased in a dose‐dependent manner; also recorded: dose‐dependent increase” and the Ctrough ([5]; Day 21 of cycle 1, Cohort 1 (60 mg/d) (n = 2), oral QD, mean (SD)) was 192 (29.7) ng/mL. For the same compound, the Accumulation rate [5, 6] was 1.65 (0.440), the Ctrough [5, 6] was 389 (234) ng/mL and the Ctrough ([5]; Day 21 of cycle 1, Cohort 3 (120 mg/d) (n = 1), oral QD, SD not calculated) was 552 (NC) ng/mL. The PK linearity ([5]; dose range of 60 to 120 mg/day) was “linear PK”, the half-life ([5]; human, plasma, oral, Mean t1/2, day 1, across 60- to 120-mg cohorts) was 15.1 to 17.9 h and the half-life ([5]; human, plasma, oral, Mean t1/2, day 21, across 60- to 120-mg cohorts) was 18.1 to 26.1 h. The Tmax ([5]; human, plasma, oral, Median Tmax, all cohorts) was ~3 h, the AUC(0-inf) ([5]; human, plasma, po, 60 mg/d) was 6320 ng·h/mL and the AUC [5, 7] was 4250 ng·h/mL. It also gave an AUC [5, 8] of 7390 ng·h/mL, a Cmax [5, 7] of 429 ng/mL and a Cmax [5, 8] of 625 ng/mL. The Tmax ([5]; human, plasma, po, 60 mg/d, Tmax, Day 1 of cycle 1, Cohort 1 (60 mg/d) (n = 3), oral QD, median (minimum, maximum)) was 3 h, the Tmax ([5]; human, plasma, po, 60 mg/d, Tmax, Day 21 of cycle 1, Cohort 1 (60 mg/d) (n = 2), oral QD, median (minimum, maximum)) was 2.48 h and the half-life ([5]; human, plasma, po, 60 mg/d, t1/2, Day 1 of cycle 1, Cohort 1 (60 mg/d) (n = 3), oral QD, mean (SD)) was 15.1 h. It also gave a half-life ([5]; human, plasma, po, 60 mg/d, t1/2, Day 21 of cycle 1, Cohort 1 (60 mg/d) (n = 2), oral QD, mean (SD)) of 18.1 h, an AUC [5, 9] of 8380 ng·h/mL and a Cmax [5, 9] of 692 ng/mL. It also gave a Cmax ([5]; human, plasma, po, 90 mg/d, Day 21 of cycle 1, Cohort 2 (90 mg/d) (n = 9), oral QD, mean (SD)) of 995 ng/mL, a Tmax ([5]; human, plasma, po, 90 mg/d, Tmax, Day 1 of cycle 1, Cohort 2 (90 mg/d) (n = 11), oral QD, median (minimum, maximum)) of 3 h and a Tmax ([5]; human, plasma, po, 90 mg/d, Tmax, Day 21 of cycle 1, Cohort 2 (90 mg/d) (n = 9), oral QD, median (minimum, maximum)) of 3.02 h. It also gave a half-life ([5]; human, plasma, po, 90 mg/d, t1/2, Day 1 of cycle 1, Cohort 2 (90 mg/d) (n = 11), oral QD, mean (SD)) of 15.4 h, a half-life ([5]; human, plasma, po, 90 mg/d, t1/2, Day 21 of cycle 1, Cohort 2 (90 mg/d) (n = 9), oral QD, mean (SD)) of 20.9 h and a Cmax ([5]; human, plasma, po, 120 mg/d, Day 1 of cycle 1, Cohort 3 (120 mg/d) (n = 4), oral QD, mean (SD)) of 1140 ng/mL. For the same compound, the Tmax ([5]; human, plasma, po, 120 mg/d, Tmax, Day 1 of cycle 1, Cohort 3 (120 mg/d) (n = 4), oral QD, median (minimum, maximum)) was 3.01 h, the Tmax ([5]; human, plasma, po, 120 mg/d, Tmax, Day 21 of cycle 1, Cohort 3 (120 mg/d) (n = 1), oral QD, median (minimum, maximum)) was 2.95 h and the half-life ([5]; human, plasma, po, 120 mg/d, t1/2, Day 1 of cycle 1, Cohort 3 (120 mg/d) (n = 4), oral QD, mean (SD)) was 17.9 h. It also gave an AUC(0-t) ([5]; human, plasma, po, 120 mg/day) of 25600 ng·h/mL.
